# Experimental data reported in ChEMBL document CHEMBL1772977, “Synthesis and biological evaluation of novel 4-benzylpiperazine ligands for sigma-1 receptor imaging” (Bioorg Med Chem, 2011).
# How the values were obtained:
# Type in all cases: ADME, organism-based
# Kidney [1] = assay: Biodistribution in ICR mouse kidney at 1 uCi, iv after 60 mins postinjection; conditions: in vivo, 1 h
# Procedure, shortened: (§1)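 Female ICR mice (18–22 g, n = 5) received HPLC-purified radiotracer by tail vein (0.1 mL). They were killed by cervical fracture at the stated times. Blood and organs were removed, weighed and gamma-counted. Uptake expressed as percent injected dose per gram of tissue (%ID/g), given as mean with SD.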
# Lung [2] = assay: Biodistribution in ICR mouse lung at 1 uCi, iv after 240 mins postinjection; conditions: in vivo, 4 h; procedure, shortened: as §1
# Liver [3] = assay: Biodistribution in ICR mouse liver at 1 uCi, iv after 30 mins postinjection; conditions: in vivo, 0.5 h; procedure, shortened: as §1
# Brain [4] = assay: Biodistribution in ICR mouse brain at 1 uCi, iv after 30 mins postinjection; conditions: in vivo, 0.5 h; procedure, shortened: as §1
# Mus musculus [5] = assay: Biodistribution in ICR mouse small intestine at 1 uCi, iv after 120 mins postinjection; conditions: in vivo, 2 h; procedure, shortened: as §1
# Spleen [6] = assay: Biodistribution in ICR mouse spleen at 1 uCi, iv after 15 mins postinjection; conditions: in vivo, 0.25 h; procedure, shortened: as §1
# Mus musculus [7] = assay: Biodistribution in ICR mouse small intestine at 1 uCi, iv after 240 mins postinjection; conditions: in vivo, 4 h; procedure, shortened: as §1
# Blood [8] = assay: Biodistribution in ICR mouse blood at 1 uCi, iv after 30 mins postinjection; conditions: in vivo, 0.5 h; procedure, shortened: as §1
# Mus musculus [9] = assay: Biodistribution in ICR mouse small intestine at 1 uCi, iv after 15 mins postinjection; conditions: in vivo, 0.25 h; procedure, shortened: as §1
# Brain [10] = assay: Biodistribution in ICR mouse brain at 1 uCi, iv after 60 mins postinjection; conditions: in vivo, 1 h; procedure, shortened: as §1
# Brain [11] = assay: Biodistribution in ICR mouse brain at 1 uCi, iv after 240 mins postinjection; conditions: in vivo, 4 h; procedure, shortened: as §1
# Mus musculus [12] = assay: Biodistribution in ICR mouse small intestine at 1 uCi, iv after 60 mins postinjection; conditions: in vivo, 1 h; procedure, shortened: as §1
# Spleen [13] = assay: Biodistribution in ICR mouse spleen at 1 uCi, iv after 30 mins postinjection; conditions: in vivo, 0.5 h; procedure, shortened: as §1
# Blood [14] = assay: Biodistribution in ICR mouse blood at 1 uCi, iv after 15 mins postinjection; conditions: in vivo, 0.25 h; procedure, shortened: as §1
# Heart [15] = assay: Biodistribution in ICR mouse heart at 1 uCi, iv after 60 mins postinjection; conditions: in vivo, 1 h; procedure, shortened: as §1
# Lung [16] = assay: Biodistribution in ICR mouse lung at 1 uCi, iv after 30 mins postinjection; conditions: in vivo, 0.5 h; procedure, shortened: as §1
# Spleen [17] = assay: Biodistribution in ICR mouse spleen at 1 uCi, iv after 120 mins postinjection; conditions: in vivo, 2 h; procedure, shortened: as §1
# Blood [18] = assay: Biodistribution in ICR mouse blood at 1 uCi, iv after 120 mins postinjection; conditions: in vivo, 2 h; procedure, shortened: as §1
# Muscle tissue = assay: Biodistribution in ICR mouse muscle at 1 uCi, iv after 60 mins postinjection; conditions: in vivo, 1 h; procedure, shortened: as §1
# Thyroid gland [19] = assay: Biodistribution in ICR mouse thyroid at 1 uCi, iv after 60 mins postinjection; conditions: in vivo, 1 h
# Procedure, shortened: (§2)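 Female ICR mice (18–22 g, n = 5) received HPLC-purified radioiodinated tracer by tail vein (0.1 mL, 1 µCi). They were killed by cervical fracture at 15, 30, 60, 120 or 240 min post-injection. Blood and organs were removed, weighed and gamma-counted. Uptake is expressed as %ID/g, mean ± SD, n = 4–5.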
# Thyroid gland [20] = assay: Biodistribution in ICR mouse thyroid at 1 uCi, iv after 240 mins postinjection; conditions: in vivo, 4 h; procedure, shortened: as §2
# Liver [21] = assay: Biodistribution in ICR mouse liver at 1 uCi, iv after 120 mins postinjection; conditions: in vivo, 2 h; procedure, shortened: as §1
# Stomach = assay: Biodistribution in ICR mouse stomach at 1 uCi, iv measured per organ after 30 mins postinjection; conditions: in vivo, 0.5 h
# Thyroid gland [22] = assay: Biodistribution in ICR mouse thyroid at 1 uCi, iv after 15 mins postinjection; conditions: in vivo, 0.25 h; procedure, shortened: as §2
# Brain [23] = assay: Biodistribution in ICR mouse brain at 1 uCi, iv after 15 mins postinjection; conditions: in vivo, 0.25 h; procedure, shortened: as §1
# Lung [24] = assay: Biodistribution in ICR mouse lung at 1 uCi, iv after 120 mins postinjection; conditions: in vivo, 2 h; procedure, shortened: as §1
# Kidney [25] = assay: Biodistribution in ICR mouse kidney at 1 uCi, iv after 240 mins postinjection; conditions: in vivo, 4 h; procedure, shortened: as §1
# Heart [26] = assay: Biodistribution in ICR mouse heart at 1 uCi, iv after 15 mins postinjection; conditions: in vivo, 0.25 h; procedure, shortened: as §1
smiles,measurement,setting,value
[125I]c1ccc(CN2CCN(Cc3ccc4c(c3)OCO4)CC2)cc1,Drug uptake,Kidney [1],8.73 % ID/g
same,Drug uptake,Lung [2],2.69 % ID/g
same,Drug uptake,Liver [3],6.39 % ID/g
same,Drug uptake,Brain [4],4.96 % ID/g
same,Drug uptake,Mus musculus [5],10.73 % ID/g
same,Drug uptake,Spleen [6],6.68 % ID/g
same,Drug uptake,Mus musculus [7],10.95 % ID/g
same,Drug uptake,Blood [8],0.88 % ID/g
same,Drug uptake,Mus musculus [9],5.77 % ID/g
same,Drug uptake,Brain [10],4.63 % ID/g
same,Drug uptake,Brain [11],2.09 % ID/g
same,Drug uptake,Mus musculus [12],7.45 % ID/g
same,Drug uptake,Spleen [13],6.53 % ID/g
same,Drug uptake,Blood [14],1.34 % ID/g
same,Drug uptake,Heart [15],1.71 % ID/g
same,Drug uptake,Lung [16],8.7 % ID/g
same,Drug uptake,Spleen [17],4.79 % ID/g
same,Drug uptake,Blood [18],0.77 % ID/g
same,Drug uptake,Muscle tissue,1.5 % ID/g
same,Drug uptake,Thyroid gland [19],1.53 % ID/g
same,Drug uptake,Thyroid gland [20],1.22 % ID/g
same,Drug uptake,Liver [21],5.08 % ID/g
same,Drug uptake,Stomach,2.12 %ID
same,Drug uptake,Thyroid gland [22],6.55 % ID/g
same,Drug uptake,Brain [23],5.03 % ID/g
same,Drug uptake,Lung [24],4.91 % ID/g
same,Drug uptake,Kidney [25],6.89 % ID/g
same,Drug uptake,Heart [26],3.98 % ID/g
